Reference: ChEMBL document CHEMBL1149791, “Evaluation of myorelaxant activity of 7-substituted hexahydroquinoline derivatives in isolated rabbit gastric fundus” (2008)
The source made the active and inactive calls. No cut-off for these calls is given here.

Assays:
[1] = tested on: Stomach; assay: Inhibition of electrical field stimulation-induced neurogenic contractions in New Zealand white rabbit gastric fundus smooth muscle; assay type: functional
[2] = tested on: Stomach; assay: Myorelaxant activity against noradrenaline-induced contractions in New Zealand white rabbit gastric fundus smooth muscle; assay type: functional, Oryctolagus cuniculus
Outline: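 Longitudinal fundus strips (15-20 mm x 2 mm) were equilibrated 60 min at 1 g basal tension in Krebs-Henseleit solution, with the solution changed every 15 min. L-NAME 10^-4 M and indomethacin 10^-5 M were added 20 min before precontraction. Strips were precontracted with noradrenaline 10^-5 M. Compounds in DMSO were added cumulatively, each step after a plateau. pD2 and Em (at 3 x 10^-4 M) are mean ± S.E., n = 6.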

[3] = tested on: Stomach; assay: Myorelaxant activity against noradrenaline-induced contractions in New Zealand white rabbit gastric fundus smooth muscle in presence of glibenclamide; assay type: functional, tissue-based; details: Oryctolagus cuniculus
[4] = tested on: Stomach; assay: Reversal of inhibition of electrical field stimulation-induced neurogenic contractions in New Zealand white rabbit gastric fundus smooth muscle in presence of glibenclamide; assay type: functional, Oryctolagus cuniculus
[5] = tested on: Stomach; assay: Inhibition of neostigmine-induced neurogenic contractions in New Zealand white rabbit gastric fundus smooth muscle; assay type: functional, tissue-based; details: Oryctolagus cuniculus
Outline: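 Longitudinal gastric fundus strips (about 15–20 mm × 2 mm) from New Zealand white rabbits (2.5–3 kg), taken after i.v. pentobarbital. Strips were held in Krebs–Henseleit organ baths at 1 g basal tension and equilibrated 60 min. Contractions were evoked by electrical field stimulation through platinum electrodes (1 ms pulses, 60 V, 8 Hz) with neostigmine 10^-6 M. Compounds were dissolved in DMSO.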

Compound | Activity ([1]; Oryctolagus cuniculus) | pD2 [2] | Emax ([2]; Oryctolagus cuniculus, Stomach) | Activity [3] | pD2 [1] | Emax ([1]; Oryctolagus cuniculus, Stomach) | inhibition (INH) [4] | Activity [5]
NC1=N[C@H](O)[C@H]2[C@H]3O[C@]4(O)O[C@@H]([C@@H](O)[C@@]2(N1)[C@@H]4O)[C@]3(O)CO | Active | – | – | – | – | – | – | –
CC(N/C(=N\C#N)Nc1ccncc1)C(C)(C)C (centres undefined) [PINACIDIL ANHYDROUS] | – | 5.03 | 71.2% | Active | 7.49 | 76.3% | 32.18% | –
CN1[C@@H]2CC[C@H]1CC(OC(=O)[C@H](CO)c1ccccc1)C2 (some centres undefined) | Active | – | – | – | – | – | – | Active
